The values below come from ChEMBL document CHEMBL5357022, “Fluorinated Isoindolinone-Based Glucosylceramide Synthase Inhibitors with Low Human Dose Projections” (ACS Med Chem Lett, 2024).

Structures are written as SMILES. pEC50: −log10 of the molar value. Bounds are passed on as bounds.

Data set [1] deals with T1, Nuclear receptor subfamily 1 group I member 2 (Homo sapiens, UniProt O75469).
T1 sequence (O75469 whole entry): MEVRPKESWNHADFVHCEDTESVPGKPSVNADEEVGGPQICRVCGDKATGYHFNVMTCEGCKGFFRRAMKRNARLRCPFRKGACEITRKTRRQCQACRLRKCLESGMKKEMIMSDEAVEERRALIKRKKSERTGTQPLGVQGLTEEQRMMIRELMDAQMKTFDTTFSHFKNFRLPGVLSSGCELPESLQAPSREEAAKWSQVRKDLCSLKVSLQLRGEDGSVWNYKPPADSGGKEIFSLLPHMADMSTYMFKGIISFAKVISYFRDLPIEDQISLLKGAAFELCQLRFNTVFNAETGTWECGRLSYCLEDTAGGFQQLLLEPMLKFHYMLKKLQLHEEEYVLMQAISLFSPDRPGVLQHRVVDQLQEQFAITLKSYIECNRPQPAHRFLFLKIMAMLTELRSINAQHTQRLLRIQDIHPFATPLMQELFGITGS
Description: Activation of PXR (unknown origin). The class given is toxicity.

For a further data set, the target named is T2, PXR (NR1I2) (Homo sapiens, UniProt O75469).
T2 sequence (O75469 whole entry): T1 sequence (O75469 whole entry)
Nature of the data set: Activation of PXR (unknown origin) assessed as maximal efficacy relative to control. Type of data set: toxicity.

Data set [2] can be described thus: Unbound brain-to-plasma concentration ratio in rat. The class given is ADME. The settings on record: read-out: K(p,uu,brain).
Data set [3] in a line: Plasma protein binding in dog assessed as unbound fraction. The class given is ADME, cell-free, Canis lupus familiaris.
Data set [4] in a line: Plasma protein binding in human assessed as unbound fraction. The class given is ADME, cell-free.
Data set [5] in a line: Oral bioavailability in Beagle dog at 1 mg/kg in 30% captisol formulation measured after 24 hrs. Type of data set: ADME, organism-based, Canis lupus familiaris. The settings on record: in vivo. An outline of the steps:
(§1)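 Beagle dogs were given 0.5 mg/kg IV in DMSO/PEG400/H2O 20/60/20 at 0.5 mL/kg, and 1 mg/kg PO in 30% Captisol at 2 mL/kg. Sampling ran to a 24 h end point.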

A short description of data set [6]: MRT in Beagle dog at 1 mg/kg, po in 30% captisol formulation or 0.5 mg/kg, iv measured after 24 hrs. The class given is ADME, organism-based, Canis lupus familiaris. The settings on record: in vivo. The method, boiled down:
as §1

A short description of data set [7]: Unbound volume of distribution in Beagle dog at 1 mg/kg, po in 30% captisol formulation or 0.5 mg/kg, iv measured after 24 hrs. Type of data set: ADME, organism-based, Canis lupus familiaris. The settings on record: in vivo. The method, boiled down: as §1
Data set [8] in a line: Plasma protein binding in rat assessed as unbound fraction. The class given is ADME, cell-free.
Data set [9] in a line: Metabolic stability in human hepatocytes assessed as intrinsic clearance. The class given is ADME, cell-based, Hepatocyte. The settings on record: read-out: CLH.
A short description of data set [10]: […] clearance in Beagle dog at 1 mg/kg, po in 30% captisol formulation or 0.5 mg/kg, iv measured after 24 hrs. The class given is ADME, organism-based, Canis lupus familiaris. Particulars: in vivo. The method, boiled down:
as §1

Data set [11] in a line: Intrinsic clearance in Wistar Han rat at 5 mg/kg, po or 2 mg/kg, iv measured after 24 hrs. Type of data set: ADME, organism-based. Particulars: in vivo. The method, boiled down: (§2)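 Wistar Han rats were dosed IV at 2 mg/kg in DMSO/PEG400/H2O 20/60/20 at 1 mL/kg, and PO at 5 mg/kg in PEG400/Tween80/H2O 40/10/50 at 2 mL/kg. Sampling ran to a 24 h end point.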
Data set [12] is described as follows: Unbound volume of distribution in Wistar Han rat at 5 mg/kg, po or 2 mg/kg, iv measured after 24 hrs. The class given is ADME, organism-based. The settings on record: in vivo. An outline of the steps: as §2
Data set [13] can be described thus: MRT in Wistar Han rat at 5 mg/kg, po or 2 mg/kg, iv measured after 24 hrs. Type of data set: ADME, organism-based. The settings on record: in vivo. An outline of the steps: as §2
A short description of data set [14]: Oral bioavailability in Wistar Han rat at 5 mg/kg measured after 24 hrs. The settings on record: in vivo. The class given is ADME, organism-based. The method, boiled down: as §2
Data set [15] in a line: MRT in Beagle dog at 1 mg/kg, po in 10% tween 80 formulation or 0.5 mg/kg, iv measured after 24 hrs. The class given is ADME, organism-based, Canis lupus familiaris. The settings on record: in vivo. An outline of the steps:
(§3)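 Beagle dogs were given 0.5 mg/kg IV in DMSO/PEG400/H2O 20/60/20 at 0.5 mL/kg, and 1 mg/kg PO in a 10% Tween 80 formulation. Sampling ran to a 24 h end point.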

Data set [16] in a line: […] clearance in Beagle dog at 1 mg/kg, po in 10% tween 80 formulation or 0.5 mg/kg, iv measured after 24 hrs. Type of data set: ADME, organism-based, Canis lupus familiaris. The settings on record: in vivo. The method, boiled down:
as §3

The nature of data set [17]: Unbound volume of distribution in Beagle dog at 1 mg/kg, po in 10% tween 80 formulation or 0.5 mg/kg, iv measured after 24 hrs. Particulars: in vivo. The class given is ADME, organism-based, Canis lupus familiaris. The method, boiled down:
as §3

Data set [18] in a line: Oral bioavailability in Beagle dog at 1 mg/kg in 10% tween 80 formulation measured after 24 hrs. The class given is ADME, organism-based, Canis lupus familiaris. Particulars: in vivo. An outline of the steps:
as §3

The nature of data set [19]: Octanol-water partition coefficient, logD of the compound. Type of data set: physicochemical.
The nature of data set [20]: MRT in rat. Type of data set: ADME. The settings on record: in vivo.
Data set [21] is described as follows: Clearance in Wistar Han rat at 4 mg/kg, po measured after 24 hrs. Type of data set: ADME, organism-based. Particulars: in vivo. The method, boiled down: (§4)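 Wistar Han rat PK study with a 24 h end point, using an oral dose of 4 mg/kg.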
Data set [22] in a line: Intrinsic clearance in Wistar Han rat at 4 mg/kg, po measured after 24 hrs. Type of data set: ADME, organism-based. Particulars: in vivo. An outline of the steps:
as §4

A short description of data set [23]: Unbound volume of distribution in Wistar Han rat at 4 mg/kg, po measured after 24 hrs. The class given is ADME, organism-based. Particulars: in vivo. The method, boiled down: as §4
Data set [24] in a line: MRT in Wistar Han rat at 4 mg/kg, po measured after 24 hrs. The class given is ADME, organism-based. Particulars: in vivo. The method, boiled down:
as §4

Data set [25] can be described thus: Oral bioavailability in Wistar Han rat at 4 mg/kg measured after 24 hrs. The class given is ADME, organism-based. Particulars: in vivo. The method, boiled down: as §4

In general, pEC50 refers to the EC50 on a negative log10 scale, so that one unit is a factor of ten. A word on the Emax: it is the size of the effect at its maximum, as opposed to the concentration needed. For `Cc1nnc(-c2ccc(-c3ccc(F)c4c3C(=O)N([C@H](C3CC3)C(C)(C)O)C4)cc2)o1`, the negative-log EC50 (pEC50) in [1] is 5.05. Besides, the maximal response (Emax) on PXR (NR1I2) was found to be 97%.
Usually fraction unbound stands for the share of the substance not bound to proteins or other matrix. As a reminder, the bioavailability is the share of a dose that reaches the circulation, judged against a reference dose that is usually intravenous. What is called MRT is the average time that molecules of a dose stay in the body. Turning to `Cc1nnc(-c2ccc(-c3cc(F)c(F)c4c3C(=O)N([C@H](C3CC3)C(C)(C)O)C4)cc2)o1`, the Kp uu in data set [2] was 0.1. The free fraction (fraction unbound) in data set [3] amounted to 0.14; in [4], 0.05; in data set [8], 0.021. Further, the values for the bioavailability in [5] and in [14] were 64% and 57%, respectively. Also, the MRT in [6] turned out to be 11 h; in data set [13], 3.7 h. For the same compound, the Vdu was 17 L/kg in data set [7] and 36 L/kg in data set [12]. The CLint scaled in data set [9] turned out to be 13 mL/min/kg. For the same compound, the CL turned out to be 17 mL/min/kg in data set [10] and 169 mL/min/kg in data set [11].
One may read the logD as lipophilicity at a set pH, counting ionised and neutral species. As to `Cc1nnc(-c2ccc(-c3cccc4c3C(=O)N([C@H](C3CC3)C(C)(C)O)C4)cc2)o1`, the Kp uu in data set [2] was found to be 0.5. In addition, the fraction unbound worked out at 0.1 in [3], 0.032 in data set [4] and 0.013 in data set [8]. In addition, the MRT in data set [15] was 8.6 h; in [13], 3 h. In addition, the CL was found to be 13 mL/min/kg in data set [16] and 211 mL/min/kg in data set [11]. The Vdu amounted to 9.9 L/kg in data set [17] and 36 L/kg in data set [12]. Also, in [9], the CLint scaled worked out at 15 mL/min/kg. For the same compound, the figures for the bioavailability in data set [18] and in data set [14] were 81% and 100%, respectively. The compound also showed a log distribution coefficient (logD) in data set [19] of 2.3. The same compound gave a pEC50 in [1] of 4.54. Besides, the maximal effect (Emax) on PXR (NR1I2) worked out at 89%.
Compound `CCOc1ccccc1C(=O)Nc1cccc2c1C(=O)N(CC1CC1)C2` showed a pEC50 in data set [1] of 5.37. Further, the Emax on PXR (NR1I2) turned out to be 81%. In addition, the MRT in [20] was 1.4 h.
For `CN1Cc2cc(-c3cccc4c3C(=O)N([C@H](C3CC3)C(C)(C)O)C4)ccc2C1=O`, the pEC50 in [1] is under 4.52. Moreover, at PXR (NR1I2), the Emax came to 11%.
As usually defined, the CL/F is the apparent clearance, not corrected for the fraction that reaches the circulation. As to `Cc1nnc(-c2ccc(-c3cc(F)cc4c3C(=O)N([C@H](C3CC3)C(C)(C)O)C4)cc2)o1`, the unbound share (fraction unbound) in data set [3] was 0.2; in data set [4], 0.046; in data set [8] it was 0.026. Besides, the figures for the bioavailability in data set [5] and in data set [25] were 100% and 38%, respectively. Besides, the mean residence time (MRT) is 10 h in [6] and 2.3 h in data set [24]. For the same compound, the Vdu in data set [7] amounted to 12 L/kg; in [23], 16 L/kg. The CLint scaled in data set [9] came out at 19 mL/min/kg. The CL in data set [10] is 21 mL/min/kg; in data set [22], 120 mL/min/kg. The compound also had a negative logarithm of the EC50 (pEC50) in data set [1] of 4.60. The maximum response (Emax) at PXR (NR1I2) was found to be 75%. The same compound came in with a CL/F in data set [21] of 3 mL/min/kg.
The compound `Cc1nnc(-c2ccc(-c3c(F)ccc4c3C(=O)N([C@H](C3CC3)C(C)(C)O)C4)cc2)o1` showed a negative logarithm of the EC50 (pEC50) in [1] of 5.28. The Emax on PXR (NR1I2) amounted to 100%.
The corresponding values for `Cc1nnc(-c2ccc(-c3c(F)cc(F)c4c3C(=O)N([C@H](C3CC3)C(C)(C)O)C4)cc2)o1` are 5.34 and 100%.
Turning to `Cc1nnc(-c2ccc(-c3c(F)c(F)cc4c3C(=O)N([C@@H](C(C)(C)O)C(F)(F)F)C4)cc2)o1`, in data set [2], the Kp uu came to 0.4. The results for the fraction unbound in data set [3], in [4] and in data set [8] were 0.11, 0.067 and 0.037, respectively. Besides, the bioavailability in data set [5] stood at 79%; in data set [14], 83%. The values for the mean residence time MRT in data set [6] and in data set [13] were 11 h and 9.9 h, respectively. The Vdu was 14 L/kg in data set [7] and 18 L/kg in data set [12]. In data set [9], the CLint scaled is 4.5 mL/min/kg. The CL in data set [10] is 23 mL/min/kg; in data set [11], 30 mL/min/kg. Also, the logD in data set [19] amounted to 2.7. The compound also showed a pEC50 in [1] of 4.92. At PXR (NR1I2), the Emax turned out to be 80%.
In the case of `Cc1nnc(-c2ccc(-c3c(F)c(F)cc4c3C(=O)N([C@H](C3CC3)C(C)(C)O)C4)cc2)o1`, the Kp uu in [2] is 0.2. The fraction unbound was found to be 0.2 in data set [3], 0.098 in [4] and 0.038 in data set [8]. For the same compound, the bioavailability stood at 75% in [5] and 36% in data set [14]. Also, the figures for the MRT in data set [6] and in [13] were 10 h and 5.7 h, respectively. Further, the Vdu was 7.1 L/kg in data set [7] and 10 L/kg in data set [12]. In addition, the CLint scaled in data set [9] was determined as 33 mL/min/kg. The results for the CL in data set [10] and in data set [11] were 11 mL/min/kg and 30 mL/min/kg, respectively. For the same compound, the negative logarithm of the EC50 (pEC50) in data set [1] is 5.21. The maximal response (Emax) at PXR (NR1I2) was determined as 100%.
Take `Cc1nnc(-c2ccc(-c3c(F)cc(F)c4c3C(=O)N([C@@H](C(C)(C)O)C(F)(F)F)C4)cc2)o1`: the negative-log EC50 (pEC50) in [1] was 4.85. The maximum response (Emax) on PXR (NR1I2) amounted to 100%.
